Source: ChEMBL document CHEMBL1125826, “Synthesis and biological activity of 5-amino- and 5-hydroxyquinolones, and the overwhelming influence of the remote N1-substituent in determining the structure-activity relationship” (1991)
In brackets after ≈: the same amount, converted by molar mass.

Assays:
Assay type in all cases: functional
[1] = target: DNA gyrase (Escherichia coli) (UniProt P0AES6+P0AES4); assay: Minimum inhibitory concentration against Escherichia coli DNA-gyrase in supercoiling assay
Enterobacter cloacae = assay: Antibacterial activity was determined against gram negative organism, Enterobacter cloacae MA2646; conditions: Enterobacter cloacae; read-out: MIC
Escherichia coli = assay: Antibacterial activity was determined against gram negative organism, Escherichia coli vogel; conditions: Escherichia coli; read-out: MIC
Outline: (§1)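 MIC (µg/mL) by standard microtitration against a panel of 10 Gram-positive and Gram-negative organisms; values averaged from multiple experiments.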

Bacteria [2] = assay: MIC ratio measured as the mean MICs of gram-negative bacteria
Outline: (§2)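 Geometric mean of the microtitration MICs (µg/mL) over the Gram-negative organisms, and separately over the Gram-positive organisms, of the 10-strain panel; individual MICs averaged from multiple experiments.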

Bacteria [3] = assay: MIC ratio measured as the mean MICs of gram-positive bacteria; outline: as §2
Klebsiella pneumoniae = assay: Antibacterial activity was determined against gram negative organism, Klebsiella pneumoniae MGH-2; conditions: Klebsiella pneumoniae; read-out: MIC; outline: as §1
Pseudomonas aeruginosa = assay: Antibacterial activity was determined against gram negative organism, Pseudomonas aeruginosa UI-18; conditions: Pseudomonas aeruginosa; read-out: MIC; outline: as §1
Bacteria [4] = assay: Antibacterial activity was determined against gram negative organism, Providencia rettgeri. M1771; conditions: Bacteria; read-out: MIC; outline: as §1
Staphylococcus aureus [5] = assay: Antibacterial activity was determined against gram positive organism, Staphylococcus aureus H228; conditions: Staphylococcus aureus; read-out: MIC; outline: as §1
Streptococcus pneumoniae = assay: Antibacterial activity was determined against gram positive organism, Streptococcus pneumoniae SV-1; conditions: Streptococcus pneumoniae; read-out: MIC; outline: as §1
Enterococcus faecalis = assay: Antibacterial activity was determined against gram positive organism, Streptococcus faecalis MGH-2; conditions: Enterococcus faecalis; read-out: MIC; outline: as §1
Staphylococcus aureus [6] = assay: Antibacterial activity was determined against gram positive organism, Staphylococcus aureus UC76; outline: as §1
Streptococcus pyogenes = assay: Antibacterial activity was determined against gram positive organism, Streptococcus pyogenes C203; conditions: Streptococcus pyogenes; read-out: MIC; outline: as §1
[7] = Staphylococcus aureus, read-out: MIC

Row | MIC [1] [µg/mL] | MIC (Enterobacter cloacae) [µg/mL] | MIC (Escherichia coli) [µg/mL] | Geometric mean MIC over Gram-negative bacteria (µg/mL) (Bacteria [2]) | Geometric mean MIC over Gram-positive bacteria (µg/mL) (Bacteria [3]) | MIC (Klebsiella pneumoniae) [µg/mL] | MIC (Pseudomonas aeruginosa) [µg/mL] | MIC (Bacteria [4]) [µg/mL] | MIC (Staphylococcus aureus [5]) [µg/mL] | MIC (Streptococcus pneumoniae) [µg/mL] | MIC (Enterococcus faecalis) [µg/mL] | MIC (Staphylococcus aureus [6]) [µg/mL] | MIC (Streptococcus pyogenes) [µg/mL] | SMILES | MIC (Staphylococcus aureus [6]; [7]) [µg/mL] | Ratio (Bacteria [3])
1 | 5 (≈ 13.1 µM) | 3.1 (≈ 8.12 µM) | 1.6 (≈ 4.19 µM) | 4.14 | 6.27 | 3.1 (≈ 8.12 µM) | 12.5 (≈ 32.7 µM) | 6.3 (≈ 16.5 µM) | 3.1 (≈ 8.12 µM) | 12.5 (≈ 32.7 µM) | 12.5 (≈ 32.7 µM) | 1.6 (≈ 4.19 µM) | 12.5 (≈ 32.7 µM) | CCn1cc(C(=O)O)c(=O)c2cc(F)c(N3CC(C)NC(C)C3)c(Cl)c21 (stereo not given) | – | –
2 | 5 (≈ 13.1 µM) | 0.8 (≈ 2.1 µM) | 0.8 (≈ 2.1 µM) | 2.41 | 16.49 | 1.6 (≈ 4.2 µM) | 12.5 (≈ 32.8 µM) | 6.3 (≈ 16.5 µM) | 6.3 (≈ 16.5 µM) | 50 (≈ 131 µM) | 25 (≈ 65.6 µM) | – | 50 (≈ 131 µM) | CCn1cc(C(=O)O)c(=O)c2c(O)c(F)c(N3CC(C)NC(C)C3)c(F)c21 (stereo not given) | 3.1 (≈ 8.13 µM) | –
3 | 2.5 (≈ 7.41 µM) | 0.1 (≈ 0.296 µM) | 0.1 (≈ 0.296 µM) | 0.17 | 0.27 | 0.2 (≈ 0.593 µM) | 0.4 (≈ 1.19 µM) | 0.2 (≈ 0.593 µM) | 0.4 (≈ 1.19 µM) | 0.4 (≈ 1.19 µM) | 0.4 (≈ 1.19 µM) | 0.1 (≈ 0.296 µM) | 0.2 (≈ 0.593 µM) | CCn1cc(C(=O)O)c(=O)c2cc(F)c(N3CCC(N)C3)c(F)c21 (stereo not given) | – | –
4 | 2.5 (≈ 6.59 µM) | 0.1 (≈ 0.264 µM) | 0.1 (≈ 0.264 µM) | 0.26 | – | 0.2 (≈ 0.527 µM) | 1.6 (≈ 4.22 µM) | 0.4 (≈ 1.05 µM) | 0.1 (≈ 0.264 µM) | 0.1 (≈ 0.264 µM) | 0.1 (≈ 0.264 µM) | 0.05 (≈ 0.132 µM) | 0.1 (≈ 0.264 µM) | CCNCC1CCN(c2c(F)cc3c(=O)c(C(=O)O)cn(CC)c3c2F)C1 (stereo not given) [MERAFLOXACIN] | – | 0.087
5 | 2.5 (≈ 6.08 µM) | 3.1 (≈ 7.54 µM) | 1.6 (≈ 3.89 µM) | 6.28 | 1.59 | 6.3 (≈ 15.3 µM) | 25 (≈ 60.8 µM) | 12.5 (≈ 30.4 µM) | 1.6 (≈ 3.89 µM) | 1.6 (≈ 3.89 µM) | 1.6 (≈ 3.89 µM) | – | 6.3 (≈ 15.3 µM) | CCNCC1CCN(c2c(F)c(N)c3c(=O)c(C(=O)O)cn(CC)c3c2Cl)C1 (stereo not given) | 0.4 (≈ 0.974 µM) | –

The remaining lines, values behind:

Row | SMILES | MIC [1] [µg/mL] | MIC (Enterobacter cloacae) [µg/mL] | MIC (Escherichia coli) [µg/mL] | Geometric mean MIC over Gram-negative bacteria (µg/mL) (Bacteria [2]) | Geometric mean MIC over Gram-positive bacteria (µg/mL) (Bacteria [3]) | MIC (Klebsiella pneumoniae) [µg/mL] | MIC (Pseudomonas aeruginosa) [µg/mL] | MIC (Bacteria [4]) [µg/mL] | MIC (Staphylococcus aureus [5]) [µg/mL] | MIC (Streptococcus pneumoniae) [µg/mL] | MIC (Enterococcus faecalis) [µg/mL] | MIC (Staphylococcus aureus [6]) [µg/mL] | MIC (Streptococcus pyogenes) [µg/mL] | MIC (Staphylococcus aureus [6]; [7]) [µg/mL] | Ratio (Bacteria [3])
6 | CCn1cc(C(=O)O)c(=O)c2cc(F)c(N3CCNCC3)c(Cl)c21 | 2.5 (≈ 7.07 µM) | 0.1 (≈ 0.283 µM) | 0.1 (≈ 0.283 µM) | 0.3 | 1.19 | 0.2 (≈ 0.565 µM) | 3.1 (≈ 8.76 µM) | 0.4 (≈ 1.13 µM) | 0.4 (≈ 1.13 µM) | 3.1 (≈ 8.76 µM) | 3.1 (≈ 8.76 µM) | 0.2 (≈ 0.565 µM) | 3.1 (≈ 8.76 µM) | – | –
7 | CCn1cc(C(=O)O)c(=O)c2cc(F)c(N3CCC(N)C3)cc21 (stereo not given) | 2.5 (≈ 7.83 µM) | 0.1 (≈ 0.313 µM) | 0.1 (≈ 0.313 µM) | 0.13 | 0.4 | 0.2 (≈ 0.626 µM) | 0.8 (≈ 2.51 µM) | 0.2 (≈ 0.626 µM) | 0.8 (≈ 2.51 µM) | 0.4 (≈ 1.25 µM) | 0.8 (≈ 2.51 µM) | 0.1 (≈ 0.313 µM) | 0.4 (≈ 1.25 µM) | – | –
8 | CCn1cc(C(=O)O)c(=O)c2cc(F)c(N3CCNCC3)c(F)c21 | 2.5 (≈ 7.41 µM) | 0.1 (≈ 0.296 µM) | 0.1 (≈ 0.296 µM) | 0.17 | 1.58 | 0.1 (≈ 0.296 µM) | 0.8 (≈ 2.37 µM) | 0.2 (≈ 0.593 µM) | 1.6 (≈ 4.74 µM) | 3.1 (≈ 9.19 µM) | 1.6 (≈ 4.74 µM) | 0.4 (≈ 1.19 µM) | 3.1 (≈ 9.19 µM) | – | –
9 | O=C(O)c1cn(C2CC2)c2c(F)c(N3CCNCC3)c(F)c(O)c2c1=O | 0.5 (≈ 1.37 µM) | 0.1 (≈ 0.274 µM) | 0.05 (≈ 0.137 µM) | 0.17 | 1.06 | 0.2 (≈ 0.547 µM) | 0.8 (≈ 2.19 µM) | 0.2 (≈ 0.547 µM) | 1.6 (≈ 4.38 µM) | 1.6 (≈ 4.38 µM) | 1.6 (≈ 4.38 µM) | – | 1.6 (≈ 4.38 µM) | 0.2 (≈ 0.547 µM) | –
10 | CCn1cc(C(=O)O)c(=O)c2c(N)c(F)c(N3CCNCC3)c(Cl)c21 | 5 (≈ 13.6 µM) | 0.4 (≈ 1.08 µM) | 0.2 (≈ 0.542 µM) | 0.79 | 2.37 | 0.4 (≈ 1.08 µM) | 6.3 (≈ 17.1 µM) | 1.6 (≈ 4.34 µM) | 3.1 (≈ 8.41 µM) | 3.1 (≈ 8.41 µM) | 6.3 (≈ 17.1 µM) | – | 3.1 (≈ 8.41 µM) | 0.4 (≈ 1.08 µM) | –
